The record followed here is ChEMBL document CHEMBL4480375, “Synthesis and receptor binding of thiophene bioisosteres of potent GluN2B ligands with a benzo[7]annulene-scaffold” (Medchemcomm, 2019).

Assay [1] concerns the target T1, Glutamate receptor ionotropic, NMDA 2B (Homo sapiens, UniProt Q13224). In words: Displacement of [3H]-ifenprodil from GluN2B (unknown origin) expressed in mouse L(tk) cells measured after 120 mins by scintillation counting analysis. For orientation: In a radioligand displacement assay an active substance lowers the binding of a labelled ligand.
The target of assay [2] is Glutamate receptor ionotropic, NMDA 2B (Homo sapiens, UniProt Q05586+Q13224). In words: Displacement of [3H]-ifenprodil from GluN2B (unknown origin) expressed in L(tk) cells by radio ligand binding assay. Format: cell-based. The method in brief: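 Mouse L(tk-) cells stably carrying dexamethasone-inducible GluN1a/GluN2B (1:5) were induced for 24 h with 4 μM dexamethasone plus 4 μM ketamine, then sonicated to membranes (about 20 μg protein). […] Filtration and scintillation counting, in duplicate. Ki by Cheng–Prusoff (Kd 7.6 nM), mean ± SEM of n=3.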

Assay [3] concerns the target T2, Sigma intracellular receptor 2 (Rattus norvegicus, UniProt Q5U3Y7).
T2 sequence (Q5U3Y7 whole entry): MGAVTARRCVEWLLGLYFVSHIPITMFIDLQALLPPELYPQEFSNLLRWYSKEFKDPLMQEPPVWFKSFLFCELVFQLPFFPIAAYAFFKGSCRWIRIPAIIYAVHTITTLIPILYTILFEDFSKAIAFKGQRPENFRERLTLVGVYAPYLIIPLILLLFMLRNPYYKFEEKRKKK
The experiment in a line: Displacement of [3H]di-o-tolylguanidine from sigma2 receptor in rat liver membranes measured after 120 mins by scintillation counting analysis. It counts as cell membranes.

Assay [4] has as its target Sigma non-opioid intracellular receptor 1 (Cavia porcellus, UniProt Q60492). In words: Displacement of [3H]-(+)-pentazocine from sigma1 receptor in guinea pig brain cortex membranes measured after 120 mins by scintillation counting analysis. It counts as cell membranes.
Assay [5] addresses T1, Glutamate receptor ionotropic, NMDA 2B. In words: Inhibition of GluN2B (unknown origin).

Each structure is given as a SMILES string.

Chain of Sigma non-opioid intracellular receptor 1 (Q60492 whole entry): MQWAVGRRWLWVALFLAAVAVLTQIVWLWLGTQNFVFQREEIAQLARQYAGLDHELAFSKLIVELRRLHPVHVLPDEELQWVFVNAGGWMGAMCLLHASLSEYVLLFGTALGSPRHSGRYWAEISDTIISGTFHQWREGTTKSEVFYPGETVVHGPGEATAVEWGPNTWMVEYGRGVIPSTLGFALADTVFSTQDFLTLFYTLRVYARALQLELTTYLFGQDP
T1 sequence (Q13224 whole entry): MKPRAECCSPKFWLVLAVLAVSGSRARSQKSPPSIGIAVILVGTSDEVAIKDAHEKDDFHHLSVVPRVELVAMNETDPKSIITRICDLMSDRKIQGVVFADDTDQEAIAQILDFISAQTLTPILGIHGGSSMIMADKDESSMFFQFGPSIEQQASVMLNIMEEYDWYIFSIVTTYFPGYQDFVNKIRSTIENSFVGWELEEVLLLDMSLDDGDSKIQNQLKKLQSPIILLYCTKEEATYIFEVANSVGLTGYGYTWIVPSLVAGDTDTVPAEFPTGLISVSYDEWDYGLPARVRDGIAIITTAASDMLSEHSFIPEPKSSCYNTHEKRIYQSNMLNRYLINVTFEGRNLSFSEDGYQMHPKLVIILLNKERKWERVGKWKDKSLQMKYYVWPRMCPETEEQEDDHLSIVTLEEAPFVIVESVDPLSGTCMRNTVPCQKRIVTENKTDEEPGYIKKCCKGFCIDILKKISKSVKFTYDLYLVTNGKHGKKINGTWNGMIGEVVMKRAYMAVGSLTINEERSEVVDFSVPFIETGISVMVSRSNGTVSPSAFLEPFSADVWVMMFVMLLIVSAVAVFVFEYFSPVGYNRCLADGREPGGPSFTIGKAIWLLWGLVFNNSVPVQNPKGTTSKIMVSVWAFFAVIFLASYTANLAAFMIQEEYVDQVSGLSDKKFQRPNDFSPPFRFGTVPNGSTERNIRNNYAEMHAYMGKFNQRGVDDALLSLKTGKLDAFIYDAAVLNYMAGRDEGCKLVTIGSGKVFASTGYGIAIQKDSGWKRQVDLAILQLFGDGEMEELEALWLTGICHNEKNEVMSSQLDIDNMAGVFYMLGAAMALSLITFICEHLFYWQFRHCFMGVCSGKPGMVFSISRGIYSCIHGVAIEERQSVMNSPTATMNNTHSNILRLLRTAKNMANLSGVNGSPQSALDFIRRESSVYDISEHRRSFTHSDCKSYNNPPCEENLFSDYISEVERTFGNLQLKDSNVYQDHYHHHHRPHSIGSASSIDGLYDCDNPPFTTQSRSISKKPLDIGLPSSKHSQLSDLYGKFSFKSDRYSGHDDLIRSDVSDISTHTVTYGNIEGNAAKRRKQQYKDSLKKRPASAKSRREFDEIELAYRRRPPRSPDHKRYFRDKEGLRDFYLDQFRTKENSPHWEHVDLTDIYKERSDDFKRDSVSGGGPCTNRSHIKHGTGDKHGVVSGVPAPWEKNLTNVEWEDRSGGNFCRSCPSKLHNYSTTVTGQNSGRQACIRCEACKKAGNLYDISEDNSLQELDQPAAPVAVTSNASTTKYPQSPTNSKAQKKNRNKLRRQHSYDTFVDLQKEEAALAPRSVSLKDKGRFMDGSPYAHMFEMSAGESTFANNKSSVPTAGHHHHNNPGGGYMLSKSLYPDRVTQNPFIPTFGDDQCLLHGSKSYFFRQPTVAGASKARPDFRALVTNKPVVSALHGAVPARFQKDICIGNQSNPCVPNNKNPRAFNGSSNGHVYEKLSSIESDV
Chain of Glutamate receptor ionotropic, NMDA 2B (Homo sapiens, UniProt Q05586+Q13224) (Q13224 whole entry, one chain of several): as the sequence (Q13224 whole entry) above

One may read the Ki as a dissociation constant, usually derived from enzyme kinetics or from competition with a known ligand. As for `Nc1ccc2c(c1)CCC(NCc1ccccc1)CC2` (stereo unspecified), the inhibition constant Ki in assay [1] came to 128 nM; in assay [2], 128 nM; in assay [3], 770 nM; in assay [4], 470 nM.
`c1ccc(CNC2CCc3ccsc3CC2)cc1` (stereo unspecified): the figures for the Ki in assay [1], in assay [3] and in assay [4] were 26 nM, 50 nM and 79 nM, respectively.
For `OC1CC(NCc2ccccc2)CCc2sccc21` (mixture of isomers), in that order: 204 nM, 606 nM and 737 nM.
With `COc1ccc2c(c1)CC[C@H](NCCCc1ccccc1)C[C@@H]2O` (relative stereo), the Ki came to 9.2 nM in assay [3] and 132 nM in assay [4].
In the case of `COc1ccc2c(c1)CC[C@H](NCCCc1ccccc1)C[C@H]2O` (relative stereo), the Ki in assay [1] is 48 nM; in assay [3] it was 1100 nM; in assay [4], 167 nM; in assay [5] it was 48 nM.
